Activity, deltaT and Ki data for 2 compounds are collected here from ChEMBL document CHEMBL1155976, “Synthesis and preliminary pharmacological evaluation of imidazo[2,1-f]purine-2,4-dione derivatives” (Eur J Med Chem, 2009).

The test system of series [1] is Mus musculus. Kind of series: Sedative activity in Swiss albino mouse assessed as reduction on spontaneous locomotor activity at 10 mg/kg, ip administered 30 mins before test measured for 6 mins. It counts as ADME, organism-based. Conditions: in vivo, 0.1 h. Also on record: dose 10 mg/kg, route intraperitoneal.
Series [2] has as its system Mus musculus. Kind of series: Sedative activity in Swiss albino mouse assessed as reduction on spontaneous locomotor activity at 10 mg/kg, ip administered 30 mins before test measured for 30 mins. Format: ADME, organism-based. Particulars: in vivo, 0.5 h. Also on record: dose 10 mg/kg, route intraperitoneal.
Series [3] concerns Mus musculus. Nature of the series: Antidepressant activity in Swiss albino mouse assessed as reduction of immobility time at 10 mg/kg, ip administered 30 mins before test by forced swimming test. Particulars: route intraperitoneal. It counts as functional. Put shortly:
(§1)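 Male Albino Swiss mice (24–28 g); agent suspended in 1% aqueous Tween 80, ip 10 ml/kg, 30 min before the test. Total immobility time scored over the last 4 min of a 6-min swim session. n = 8–10 mice per group; mean ± SEM, compared with vehicle.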

Series [4] concerns Mus musculus. Nature of the series: Antidepressant activity in Swiss albino mouse assessed as reduction of immobility time at 20 mg/kg, ip administered 30 mins before test by forced swimming test. Conditions: route intraperitoneal. Format: functional. Put shortly: as §1
The test system of series [5] is Mus musculus. Nature of the series: Antidepressant activity in Swiss albino mouse assessed as reduction of immobility time at 30 mg/kg, ip administered 30 mins before test by forced swimming test. It counts as functional. Conditions: route intraperitoneal. Put shortly: as §1
Series [6] concerns Mus musculus. Nature of the series: Sedative activity in Swiss albino mouse assessed as reduction on spontaneous locomotor activity at 20 mg/kg, ip administered 30 mins before test measured for 6 mins. Particulars: in vivo, 0.1 h. Format: ADME, organism-based. Further details: dose 20 mg/kg, route intraperitoneal. In outline: (§2)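 Male Albino Swiss mice (24–28 g); agent ip in 1% Tween 80, 30 min before the test. Locomotor activity counted as number of crossings during 6-min and 30-min sessions. n = 8–10 mice per group; mean ± SEM versus vehicle.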

The subject of series [7] is Mus musculus. Kind of series: Sedative activity in Swiss albino mouse assessed as reduction on spontaneous locomotor activity at 20 mg/kg, ip administered 30 mins before test measured for 30 mins. It counts as ADME, organism-based. Also on record: dose 20 mg/kg, route intraperitoneal. Conditions: in vivo, 0.5 h. In outline: as §2
For series [8], the system named is Mus musculus. Nature of the series: Sedative activity in Swiss albino mouse assessed as reduction on spontaneous locomotor activity at 30 mg/kg, ip administered 30 mins before test measured for 6 mins. Format: ADME, organism-based. Further details: dose 30 mg/kg, route intraperitoneal. Conditions: in vivo, 0.1 h. In outline: as §2
The test system of series [9] is Mus musculus. Nature of the series: Sedative activity in Swiss albino mouse assessed as reduction on spontaneous locomotor activity at 30 mg/kg, ip administered 30 mins before test measured for 30 mins. It counts as ADME, organism-based. Further details: dose 30 mg/kg, route intraperitoneal. Conditions: in vivo, 0.5 h. Put shortly:
as §2

Series [10] concerns Mus musculus. Kind of series: Agonist activity at 5HT1A receptor in ip dosed Swiss albino mouse assessed as decrease in rectal temperature. Format: functional, organism-based. Put shortly: (§3)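 Male Albino Swiss mice (24–28 g), free food and water, room at 20 ± 1 °C; test agent suspended in 1% aqueous Tween 80, given ip at 10 ml/kg. Rectal temperature read with a thermometer at 30, 60, 90 and 120 min after dosing. Result expressed as Δt from basal temperature taken at the start; six to ten animals per group, each used once.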

Series [11] deals with Mus musculus. Nature of the series: Agonist activity at 5HT1A receptor in Swiss albino mouse assessed as decrease in rectal temperature at 5 mg/kg, ip after 90 mins. It counts as functional, organism-based. Also on record: dose 5 mg/kg. Put shortly: as §3
In series [12] the test system is Mus musculus. Kind of series: Agonist activity at 5HT1A receptor in Swiss albino mouse assessed as decrease in rectal temperature at 10 mg/kg, ip after 60 mins. It counts as functional, organism-based. Further details: dose 10 mg/kg. In outline: as §3
For series [13], the system named is Mus musculus. Kind of series: Agonist activity at 5HT1A receptor in Swiss albino mouse assessed as decrease in rectal temperature at 5 mg/kg, ip after 60 mins. It counts as functional, organism-based. Further details: dose 5 mg/kg. Put shortly: as §3
In series [14] the test system is Mus musculus. Kind of series: Agonist activity at 5HT1A receptor in Swiss albino mouse assessed as decrease in rectal temperature at 10 mg/kg, ip after 30 mins. Also on record: dose 10 mg/kg. Format: functional, organism-based. In outline:
as §3

The target in the next series is D(2) dopamine receptor (Rattus norvegicus, UniProt P61169). Nature of the series: Displacement of [3H]spiperone from dopamine D2 receptor in rat striatum membrane after 30 mins by liquid scintillation counting. It counts as cell membranes. In outline:
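Rat striatum homogenised in 50 mM potassium phosphate pH 7.4 and spun twice at 20000 × g. Membranes (3 mg wet weight) incubated with 1 nM [3H]-spiperone and test agent in 0.5 ml for 30 min at 37 °C. Nonspecific binding with (+)butaclamol. GF/B filtration, two washes with ice-cold buffer, scintillation counting; Ki from ≥3 experiments, 10 concentrations in triplicate.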

For series [15], the system named is Mus musculus. Nature of the series: Agonist activity at 5HT1A receptor in Swiss albino mouse assessed as decrease in rectal temperature at 5 mg/kg, ip after 30 mins. It counts as functional, organism-based. Further details: dose 5 mg/kg. In outline: as §3
Series [16] deals with 5-hydroxytryptamine receptor 2A (Rattus norvegicus, UniProt P14842). Nature of the series: Displacement of [3H]ketanserin from 5HT2A receptor in rat cerebral cortex after 20 mins by liquid scintillation counting. Format: tissue-based. In outline: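 Rat cerebral cortex homogenised in 50 mM Tris-HCl pH 7.7, spun at 32000 × g, preincubated 10 min at 37 °C, resuspended in 50 volumes. Incubated with 0.6 nM [3H]-ketanserin and test agent (10^-10 to 10^-4 M) at 37 °C for 20 min; mianserin as displacer. GF/B filtration, scintillation counting; Ki from ≥3 experiments, 10 concentrations in triplicate.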
5-hydroxytryptamine receptor 2A, sequence (P14842 whole entry): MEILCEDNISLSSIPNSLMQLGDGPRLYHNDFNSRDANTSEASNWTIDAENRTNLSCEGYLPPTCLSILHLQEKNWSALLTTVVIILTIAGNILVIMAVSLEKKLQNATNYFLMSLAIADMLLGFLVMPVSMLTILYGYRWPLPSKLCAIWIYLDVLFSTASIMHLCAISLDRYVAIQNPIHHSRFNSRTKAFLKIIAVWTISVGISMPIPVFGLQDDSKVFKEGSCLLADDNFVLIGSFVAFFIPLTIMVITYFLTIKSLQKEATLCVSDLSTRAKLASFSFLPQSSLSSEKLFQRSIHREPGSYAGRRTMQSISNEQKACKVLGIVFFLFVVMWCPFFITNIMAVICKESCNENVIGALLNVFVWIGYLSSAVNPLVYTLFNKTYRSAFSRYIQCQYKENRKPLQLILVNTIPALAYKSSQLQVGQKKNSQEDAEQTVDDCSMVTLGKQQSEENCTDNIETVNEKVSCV

Series [17] addresses T1, 5-hydroxytryptamine receptor 1A (Rattus norvegicus, UniProt P19327).
T1 sequence (P19327 whole entry): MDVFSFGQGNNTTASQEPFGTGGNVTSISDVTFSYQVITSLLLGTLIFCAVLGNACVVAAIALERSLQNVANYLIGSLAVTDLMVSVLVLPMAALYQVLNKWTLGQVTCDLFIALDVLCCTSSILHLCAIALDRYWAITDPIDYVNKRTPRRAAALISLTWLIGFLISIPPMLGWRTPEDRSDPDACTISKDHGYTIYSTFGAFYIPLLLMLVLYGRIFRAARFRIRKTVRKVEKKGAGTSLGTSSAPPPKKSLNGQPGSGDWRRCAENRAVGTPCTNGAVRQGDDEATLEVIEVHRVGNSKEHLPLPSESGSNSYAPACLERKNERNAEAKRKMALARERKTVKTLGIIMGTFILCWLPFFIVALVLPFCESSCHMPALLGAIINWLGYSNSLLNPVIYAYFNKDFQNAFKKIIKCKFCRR
Nature of the series: Displacement of [3H]8-OH-DPAT from 5HT1A receptor in rat cerebral cortex after 15 mins by liquid scintillation counting. It counts as tissue-based.

In series [18] the test system is Mus musculus. Kind of series: Agonist activity at 5HT1A receptor in Swiss albino mouse assessed as decrease in rectal temperature at 10 mg/kg, ip after 90 mins. It counts as functional, organism-based. Also on record: dose 10 mg/kg. In outline: as §3
Series [19] concerns Mus musculus. Kind of series: Agonist activity at 5HT1A receptor in Swiss albino mouse assessed as decrease in rectal temperature at 5 mg/kg, ip after 120 mins. It counts as functional, organism-based. Further details: dose 5 mg/kg. In outline:
as §3

Series [20] has as its system Mus musculus. Nature of the series: Agonist activity at 5HT1A receptor in Swiss albino mouse assessed as decrease in rectal temperature at 10 mg/kg, ip after 30 mins in presence of WAY 100635 administered 15 mins before drug challenge. Format: functional, organism-based. Also on record: dose 10 mg/kg. Put shortly: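 Male Albino Swiss mice (24–28 g). WAY 100635 (0.1 mg/kg, sc, in distilled water) given 15 min before test agent (ip, suspended in 1% Tween 80, 10 ml/kg). Rectal temperature recorded 30 and 60 min after test agent injection. Expressed as Δt versus basal temperature at the start of the experiment.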

Another series relates to Rattus norvegicus. Nature of the series: Behavioral activity in Wistar rat assessed as reduction of 8-OH-DPAT-induced lower lip retraction at 10 to 20 mg/kg, ip administered 45 mins before 8-OH-DPAT challenge. It counts as functional, organism-based.
For series [21], the system named is Mus musculus. Nature of the series: Anxiolytic activity in Swiss albino mouse assessed as number of punished crossings at 10 mg/kg, ip administered 30 mins before test measured for 60s by four plate test. Format: functional. Particulars: route intraperitoneal. In outline:
(§4)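 Male Albino Swiss mice. Box with four metal floor plates separated by 4 mm gaps; 120 V between adjacent plates for 0.5 s delivered on crossing. Mice explored 15 s before testing. Agent (ip, 1% Tween 80) given 30 min before the test. Punished crossings counted; n = 10 mice per group, mean ± SEM.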

Series [22] concerns Mus musculus. Kind of series: Anxiolytic activity in Swiss albino mouse assessed as number of punished crossings at 20 mg/kg, ip. administered 30 mins before test measured for 60s by four plate test. Format: functional. Put shortly: as §4

SMILES strings stand for the structures. Active and inactive are the calls of the source. No cut-off for these calls is given here. Where only a bound is given, the exact number is not on record here.

D(2) dopamine receptor, sequence (P61169 whole entry): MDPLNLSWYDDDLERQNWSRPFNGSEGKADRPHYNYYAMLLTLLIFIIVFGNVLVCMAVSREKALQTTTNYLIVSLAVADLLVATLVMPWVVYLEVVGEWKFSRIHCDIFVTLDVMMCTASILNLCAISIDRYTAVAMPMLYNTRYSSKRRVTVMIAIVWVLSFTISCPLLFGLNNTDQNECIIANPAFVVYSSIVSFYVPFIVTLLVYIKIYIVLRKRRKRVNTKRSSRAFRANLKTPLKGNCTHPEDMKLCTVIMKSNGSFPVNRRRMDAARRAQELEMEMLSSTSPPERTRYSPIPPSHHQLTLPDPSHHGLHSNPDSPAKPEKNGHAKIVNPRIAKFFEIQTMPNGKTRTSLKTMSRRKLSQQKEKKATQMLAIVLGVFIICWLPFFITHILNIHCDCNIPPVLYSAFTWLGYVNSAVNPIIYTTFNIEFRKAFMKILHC

Take `CN(C)CCCN1c2ccccc2CCc2ccccc21` [IMIPRAMINE]: the Activity with Mus musculus [1] is recorded as 338; in the series on Mus musculus [2] it was 876.8; in the series with Mus musculus [3] it was 149.1 s; with Mus musculus [4] it was 107.8 s; in the series on Mus musculus [5] it was 76.4 s; in the series on Mus musculus [6], 314.9. Moreover, the results for the Activity in the series on Mus musculus [7], in the series with Mus musculus [8] and with Mus musculus [9] were 625.3, 300.9 and 602.3, respectively.
With `Cn1c(=O)c2c(nc3n(CCCN4CCN(c5ccccc5)CC4)ccn23)n(C)c1=O`, the Activity entry in the series on Mus musculus [10] was “Dose-dependent effect”; in the series with Mus musculus [21] it was 4.7; with Mus musculus [22], 6.3; with Mus musculus [3], 147.5 s; in the series with Mus musculus [4] it was 87.9 s; in the series with Mus musculus [5] it was 88.9 s. The Activity is 146.4 with Mus musculus [6], 255.6 in the series on Mus musculus [7], 139.2 in the series on Mus musculus [8] and 221 in the series on Mus musculus [9]. In addition, the deltaT in the series on Mus musculus [11] is -0.2 °C; in the series with Mus musculus [12] it was -0.4 °C; with Mus musculus [13], -0.4 °C; in the series on Mus musculus [14] it was -1.2 °C; in the series with Mus musculus [15], -0.6 °C; in the series on Mus musculus [18] it was -0.4 °C. In addition, the deltaT in the series on Mus musculus [19] was 0 °C; in the series with Mus musculus [20], -0.3 °C. Also, the values for the Ki (at D(2) dopamine receptor; in [16]; in series [17]) were more than 1000 nM, more than 1000 nM and 24.8 nM, respectively. The result in the series with Rattus norvegicus was Active.
